Laboratory results as given in ChEMBL document CHEMBL5653630, “Activation of the p53-MDM4 regulatory axis defines the anti-tumour response to PRMT5 inhibition through its role in regulating cellular splicing” (Sci Rep, 2018).
Calls of active or inactive are those of the source. The rule behind the calls is not given here.

What was measured:
Z-138 [1] = test: In vivo inhibition of PRMT5 in human Z138 cells xenografted in po dosed mouse assessed as reduction in SDMA level measured for 7 days; assay type: functional, organism-based; settings: dose 0.2-100 mg/kg, time 7.0 day
Rec1 = test: Induction of cell cycle arrest in human REC1 cells assessed as increase in 2n cell population measured upto 5000 nM measured for 3 days by propidium iodide staining based flow cytometric analysis; assay type: functional; settings: time 3.0 day
Z-138 [2] = test: Antitumor activity against human Z138 cells xenografted in mouse assessed as reduction in tumor volume at 50 to 100 mg/kg, po BID measured for 10 days; assay type: functional, organism-based; settings: dose 50-100 mg/kg, time 10.0 day
JVM-2 = test: Induction of apoptosis in human JVM-2 cells assessed as early apoptotic cells incubated for 6 days by annexin-V/FITC propidium iodide staining based flow cytometry analysis; assay type: functional, cell-based; settings: dose <= 5000.0 nM, time 6.0 day
Maver1 = test: Induction of apoptosis in human MAVER-1 cells assessed as early apoptotic cells incubated for 6 days by annexin-V/FITC propidium iodide staining based flow cytometry analysis; assay type: functional, cell-based; settings: dose <= 5000.0 nM, time 6.0 day
Z-138 [3] = test: In vivo inhibition of PRMT5 in human Z138 cells xenografted in mouse assessed as increase in PHLDA3 expression at 100 mg/kg, po BID measured for 7 days; assay type: functional, organism-based; settings: time 7.0 day
SK-MEL3 = test: Antiproliferative activity against human SK-MEL3 cells assessed as cell growth inhibition incubated for 10 days; assay type: functional; settings: SK-MEL3, 240 h, time 10 day
SH-4 = test: Antiproliferative activity against human SH-4 cells assessed as cell growth inhibition incubated for 10 days; assay type: functional; settings: SH-4, 240 h, time 10 day
RKO = test: Antiproliferative activity against human RKO cells assessed as cell growth inhibition incubated for 10 days; assay type: functional; settings: 240 h, time 10 day
DOHH-2 = test: Antiproliferative activity against human DOHH-2 cells assessed as cell growth inhibition incubated for 10 days; assay type: functional; settings: DOHH-2, 240 h, time 10 day
Outline: (§1)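 Outsourced panel run in 384-well plates. Cells were grown in RPMI-1640/10% FBS or a special medium at 37°C, 5% CO2. Compound was added 24 h after seeding as a 10-point, 3.16-fold series in 0.1% DMSO. Medium was refreshed and cells re-dosed at 168 h, with a time-zero plate kept. At 240 h cells were fixed, nuclei stained and imaged. gIC50 is growth midway between untreated and time zero, from a 4-parameter fit.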

U2OS = test: Antiproliferative activity against human U2OS cells assessed as cell growth inhibition incubated for 10 days; assay type: functional; settings: 240 h, time 10 day
COLO 320DM = test: Antiproliferative activity against human Colo 320DM cells assessed as cell growth inhibition incubated for 10 days; assay type: functional; settings: 240 h, time 10 day; outline: as §1
A673 = test: Antiproliferative activity against human A673 cells assessed as cell growth inhibition incubated for 10 days; assay type: functional; settings: A673, 240 h, time 10 day
Outline: (§2)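 Cells kept in RPMI-1640 with 10% FBS, 2 mM L-alanyl-L-glutamine and 1 mM Na pyruvate (or a special medium) at 37°C, 5% CO2. Compound added 24 h after seeding, 10 concentrations in 3.16-fold dilution, 0.1% DMSO final. Medium replaced and cells re-dosed at 168 h; 240 h incubation. Nuclei fixed, dye-stained and imaged. gIC50 = growth midway between untreated and time-zero cell counts, from a 4-parameter fit.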

A-431 = test: Antiproliferative activity against human A-431 cells assessed as cell growth inhibition incubated for 10 days; assay type: functional; settings: A-431, 240 h, time 10 day; outline: as §2
JAR = test: Antiproliferative activity against human JAR cells assessed as cell growth inhibition incubated for 10 days; assay type: functional; settings: 240 h, time 10 day
Outline: (§3)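 Eurofins-panel 10-day assay in 384-well plates. Cells grown in RPMI-1640 with 10% FBS, 2 mM L-alanyl-L-glutamine and 1mM Na pyruvate, or a special medium, at 37°C in 5% CO₂. Compound added 24 h after seeding, 10-point 3.16-fold series in 0.1% DMSO. Medium replaced and compound re-dosed at 168 h. Nuclei fixed and stained after 240 h, then imaged to give a relative cell count. gIC50 is the concentration giving growth midway between untreated and time-zero counts, from a 4-parameter fit.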

AGS = test: Antiproliferative activity against human AGS cells assessed as cell growth inhibition incubated for 10 days; assay type: functional; settings: 240 h, time 10 day; outline: as §2
ARH-77 = test: Antiproliferative activity against human ARH-77 cells assessed as cell growth inhibition incubated for 10 days; assay type: functional; settings: ARH-77, 240 h, time 10 day; outline: as §2
SCC-9 = test: Antiproliferative activity against human SCC-9 cells assessed as cell growth inhibition incubated for 10 days; assay type: functional; settings: SCC-9, 240 h, time 10 day
769-P = test: Antiproliferative activity against human 769-P cells assessed as cell growth inhibition incubated for 10 days; assay type: functional; settings: 240 h, time 10 day; outline: as §2
ACHN = test: Antiproliferative activity against human ACHN cells assessed as cell growth inhibition incubated for 10 days; assay type: functional; settings: 240 h, time 10 day; outline: as §2
CAL-62 = test: Antiproliferative activity against human CAL-62 cells assessed as cell growth inhibition incubated for 10 days; assay type: functional; settings: CAL-62, 240 h, time 10 day; outline: as §2
[4] = system: KATO III stomach cancer cell line; test: Antiproliferative activity against human KATO III stomach cancer cell line assessed as cell growth inhibition incubated for 10 days; assay type: functional; settings: 240 h, time 10 day; outline: as §3
RPMI-8226 = test: Antiproliferative activity against human RPMI-8226 cells assessed as cell growth inhibition incubated for 10 days; assay type: functional; settings: RPMI-8226, 240 h, time 10 day
[5] = Antiproliferative activity against human KHOS-240S cells assessed as cell growth inhibition incubated for 10 days; assay type: functional; settings: 240 h, time 10 day; outline: as §3
WiDr = test: Antiproliferative activity against human WiDr cells assessed as cell growth inhibition incubated for 10 days; assay type: functional; settings: 240 h, time 10 day
HMCB cell line = test: Antiproliferative activity against human HMCB cell line assessed as cell growth inhibition incubated for 10 days; assay type: functional; settings: 240 h, time 10 day; outline: as §1
DMS-53 = test: Antiproliferative activity against human DMS-53 cells assessed as cell growth inhibition incubated for 10 days; assay type: functional; settings: DMS-53, 240 h, time 10 day; outline: as §1
SW1088 = test: Antiproliferative activity against human SW1088 cells assessed as cell growth inhibition incubated for 10 days; assay type: functional; settings: SW1088, 240 h, time 10 day
SU.86.86 = test: Antiproliferative activity against human SU-86-86 cells assessed as cell growth inhibition incubated for 10 days; assay type: functional; settings: SU.86.86, 240 h, time 10 day
MeWo = test: Antiproliferative activity against human MeWo cells assessed as cell growth inhibition incubated for 10 days; assay type: functional; settings: 240 h, time 10 day
ChaGo-K-1 = test: Antiproliferative activity against human ChaGo-K-1 cells assessed as cell growth inhibition incubated for 10 days; assay type: functional; settings: ChaGo-K-1, 240 h, time 10 day; outline: as §1
CWR22R = test: Antiproliferative activity against human 22Rv1 cells assessed as cell growth inhibition incubated for 10 days; assay type: functional; settings: 22Rv1, 240 h, time 10 day; outline: as §2
SW948 = test: Antiproliferative activity against human SW948 cells assessed as cell growth inhibition incubated for 10 days; assay type: functional; settings: SW948, 240 h, time 10 day
BPH-1 = test: Antiproliferative activity against human BPH-1 cells assessed as cell growth inhibition incubated for 10 days; assay type: functional; settings: BPH-1, 240 h, time 10 day; outline: as §2
SNU-5 = test: Antiproliferative activity against human SNU-5 cells assessed as cell growth inhibition incubated for 10 days; assay type: functional; settings: SNU-5, 240 h, time 10 day

SMILES: CC(=O)N1CCC(Nc2cc(C(=O)NC[C@H](O)CN3CCc4ccccc4C3)ncn2)CC1 [PEMRAMETOSTAT]
- inhibition (Z-138 [1]): Dose-Dependent Effect
- Activity (Rec1): inactive
- Activity (Z-138 [2]): Active
- Activity (JVM-2): Dose-Dependent Effect
- Activity (Maver1): Dose-Dependent Effect
- inhibition (Z-138 [3]): Active

SMILES: O=C(NC[C@H](O)CN1CCc2ccccc2C1)c1ccnc(NC2CCC2)c1
- GI50 (SK-MEL3): 0.181 µM
- GI50 (SH-4): 0.0752 µM
- GI50 (RKO): 0.772 µM
- GI50 (DOHH-2): 0.157 µM
- GI50 (U2OS): 0.485 µM
- GI50 (COLO 320DM): 0.0825 µM
- GI50 (A673): 0.119 µM
- GI50 (A-431): 0.549 µM
- GI50 (JAR): 0.485 µM
- GI50 (AGS): 2.03 µM
- GI50 (ARH-77): 0.0444 µM
- GI50 (SCC-9): 0.747 µM
- GI50 (769-P): 0.203 µM
- GI50 (ACHN): 0.0386 µM
- GI50 (CAL-62): 0.253 µM
- GI50 [4]: 0.0167 µM
- GI50 (RPMI-8226): 0.0584 µM
- GI50 [5]: 0.124 µM
- GI50 (WiDr): 0.505 µM
- GI50 (HMCB cell line): 0.666 µM
- GI50 (DMS-53): 0.106 µM
- GI50 (SW1088): 0.0405 µM
- GI50 (SU.86.86): 0.934 µM
- GI50 (MeWo): 0.249 µM
- GI50 (ChaGo-K-1): 1.19 µM
- GI50 (CWR22R): 2.48 µM
- GI50 (SW948): 0.12 µM
- GI50 (BPH-1): 0.718 µM
- GI50 (SNU-5): 0.11 µM
